Measurements as given in ChEMBL document CHEMBL5724801, “EUbOPEN Chemogenomics Library - Multiplex” (2024).
Values joined by “and” are separate entries in the source; they are usually repeats but may differ in a detail not shown here. Equal entries are not always repeated.

Tested on: Fibroblast
Assay: Multiplex assay against human fibroblast
Assay type: toxicity, cell-based
Outline: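 Hoechst33342, BioTracker Green Microtubule Cytoskeleton Dye, MitoTracker Red and Annexin V Alexa Fluor 680 were added to live cells at seeding, and imaging on a CQ1 microscope at 37°C and 5% CO2 followed compound addition. Gating by CellPathfinder machine learning separated cells into Hoechst high-intensity objects or normal cells, then normal cells into healthy, pyknosed or fragmented nuclei, then pyknosed cells into mitotic or apoptotic. Per cents of healthy-nucleus cells are reported for the tubulin, mitochondrial-mass and membrane-permeability phenotypes.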

[1] = 12 h, 1 µM, compound concentration 1 uM
[2] = 12 h, 10 µM, compound concentration 10 uM
[3] = 24 h, 1 µM, compound concentration 1 uM
[4] = 24 h, 10 µM, compound concentration 10 uM
[5] = 48 h, 1 µM, compound concentration 1 uM
[6] = 48 h, 10 µM, compound concentration 10 uM

SMILES: Cl.NCCc1ccc(O)c(O)c1 [DOPAMINE HYDROCHLORIDE]
- Population Apoptotic (%) [1]: 42% and 44%
- Population Fragmented Nuclei (%) [1]: 13% and 34%
- Population Healthy Nuclei (%) [1]: 63% and 40%
- Population Hoechst High Intensity Objects (%) [1]: 1%
- Population Membrane Permeable-Phenotype (%) [1]: 0% and 4%
- Population Mitochondria Different-Phenotype (%) [1]: 1% and 6%
- Population Mitotic Cells (%) [1]: 57% and 55%
- Population Normal (%) [1]: 98%
- Population Pyknosed Nuclei (%) [1]: 23% and 24%
- Population Tubulin-Different-Phenotype (%) [1]: 34% and 45%
- Total Cell Count [1]: 115 and 152
- Population Apoptotic (%) [2]: 56% and 41%
- Population Fragmented Nuclei (%) [2]: 14% and 35%
- Population Healthy Nuclei (%) [2]: 62% and 40%
- Population Hoechst High Intensity Objects (%) [2]: 3% and 4%
- Population Membrane Permeable-Phenotype (%) [2]: 0% and 6%
- Population Mitochondria Different-Phenotype (%) [2]: 3% and 6%
- Population Mitotic Cells (%) [2]: 43% and 58%
- Population Normal (%) [2]: 96% and 95%
- Population Pyknosed Nuclei (%) [2]: 23%
- Total Cell Count [2]: 135 and 127
- Population Apoptotic (%) [3]: 55% and 51%
- Population Fragmented Nuclei (%) [3]: 14% and 34%
- Population Healthy Nuclei (%) [3]: 69% and 47%
- Population Hoechst High Intensity Objects (%) [3]: 0% and 2%
- Population Membrane Permeable-Phenotype (%) [3]: 1% and 7%
- Population Mitochondria Different-Phenotype (%) [3]: 1% and 0%
- Population Mitotic Cells (%) [3]: 44% and 48%
- Population Normal (%) [3]: 99% and 97%
- Population Pyknosed Nuclei (%) [3]: 16% and 18%
- Population Tubulin-Different-Phenotype (%) [3]: 31% and 37%
- Total Cell Count [3]: 112 and 150
- Population Apoptotic (%) [4]: 55% and 47%
- Population Fragmented Nuclei (%) [4]: 16% and 37%
- Population Healthy Nuclei (%) [4]: 69% and 46%
- Population Hoechst High Intensity Objects (%) [4]: 2% and 3%
- Population Membrane Permeable-Phenotype (%) [4]: 1% and 3%
- Population Mitochondria Different-Phenotype (%) [4]: 5% and 7%
- Population Mitotic Cells (%) [4]: 44% and 52%
- Population Normal (%) [4]: 97% and 96%
- Population Pyknosed Nuclei (%) [4]: 13% and 15%
- Population Tubulin-Different-Phenotype (%) [4]: 22% and 56%
- Total Cell Count [4]: 136 and 126
- Population Apoptotic (%) [5]: 36% and 38%
- Population Fragmented Nuclei (%) [5]: 22% and 33%
- Population Healthy Nuclei (%) [5]: 66% and 52%
- Population Hoechst High Intensity Objects (%) [5]: 6%
- Population Membrane Permeable-Phenotype (%) [5]: 1% and 5%
- Population Mitochondria Different-Phenotype (%) [5]: 2% and 3%
- Population Mitotic Cells (%) [5]: 63% and 61%
- Population Normal (%) [5]: 93%
- Population Pyknosed Nuclei (%) [5]: 10% and 14%
- Population Tubulin-Different-Phenotype (%) [5]: 28% and 43%
- Total Cell Count [5]: 110 and 159
- Population Apoptotic (%) [6]: 87% and 90%
- Population Fragmented Nuclei (%) [6]: 21% and 31%
- Population Healthy Nuclei (%) [6]: 66% and 60%
- Population Hoechst High Intensity Objects (%) [6]: 4% and 0%
- Population Membrane Permeable-Phenotype (%) [6]: 0% and 7%
- Population Mitochondria Different-Phenotype (%) [6]: 4%
- Population Mitotic Cells (%) [6]: 12% and 10%
- Population Normal (%) [6]: 95% and 99%
- Population Pyknosed Nuclei (%) [6]: 11% and 8%
- Population Tubulin-Different-Phenotype (%) [6]: 25% and 56%
- Total Cell Count [6]: 141 and 116

SMILES: CNC[C@H](O)c1ccc(O)c(O)c1 [EPINEPHRINE]
- Population Apoptotic (%) [1]: 36% and 40%
- Population Fragmented Nuclei (%) [1]: 17% and 38%
- Population Healthy Nuclei (%) [1]: 66% and 44%
- Population Hoechst High Intensity Objects (%) [1]: 1%
- Population Mitochondria Different-Phenotype (%) [1]: 3% and 7%
- Population Mitotic Cells (%) [1]: 63% and 60%
- Population Normal (%) [1]: 98%
- Population Pyknosed Nuclei (%) [1]: 16% and 17%
- Population Tubulin-Different-Phenotype (%) [1]: 15% and 42%
- Population Apoptotic (%) [2]: 40% and 32%
- Population Fragmented Nuclei (%) [2]: 18% and 39%
- Population Healthy Nuclei (%) [2]: 61% and 37%
- Population Hoechst High Intensity Objects (%) [2]: 3% and 7%
- Population Mitochondria Different-Phenotype (%) [2]: 6% and 8%
- Population Mitotic Cells (%) [2]: 60% and 67%
- Population Normal (%) [2]: 96% and 92%
- Population Pyknosed Nuclei (%) [2]: 20% and 23%
- Population Tubulin-Different-Phenotype (%) [2]: 23% and 55%
- Population Apoptotic (%) [3]: 54% and 23%
- Population Healthy Nuclei (%) [3]: 70% and 47%
- Population Hoechst High Intensity Objects (%) [3]: 0% and 3%
- Population Membrane Permeable-Phenotype (%) [3]: 0% and 12%
- Population Mitochondria Different-Phenotype (%) [3]: 3% and 6%
- Population Mitotic Cells (%) [3]: 45% and 76%
- Population Normal (%) [3]: 99% and 96%
- Population Pyknosed Nuclei (%) [3]: 16% and 14%
- Population Tubulin-Different-Phenotype (%) [3]: 11% and 32%
- Population Apoptotic (%) [4]: 65% and 38%
- Population Fragmented Nuclei (%) [4]: 16% and 39%
- Population Healthy Nuclei (%) [4]: 60% and 44%
- Population Hoechst High Intensity Objects (%) [4]: 3%
- Population Membrane Permeable-Phenotype (%) [4]: 0% and 12%
- Population Mitochondria Different-Phenotype (%) [4]: 5% and 4%
- Population Mitotic Cells (%) [4]: 34% and 61%
- Population Normal (%) [4]: 96%
- Population Pyknosed Nuclei (%) [4]: 23% and 15%
- Population Tubulin-Different-Phenotype (%) [4]: 21% and 51%
- Population Apoptotic (%) [5]: 50% and 38%
- Population Fragmented Nuclei (%) [5]: 17% and 41%
- Population Healthy Nuclei (%) [5]: 67% and 48%
- Population Hoechst High Intensity Objects (%) [5]: 1%
- Population Membrane Permeable-Phenotype (%) [5]: 0% and 6%
- Population Mitochondria Different-Phenotype (%) [5]: 6% and 5%
- Population Mitotic Cells (%) [5]: 50% and 61%
- Population Normal (%) [5]: 98%
- Population Pyknosed Nuclei (%) [5]: 15% and 10%
- Population Tubulin-Different-Phenotype (%) [5]: 23% and 45%
- Population Apoptotic (%) [6]: 77% and 37%
- Population Fragmented Nuclei (%) [6]: 20% and 50%
- Population Healthy Nuclei (%) [6]: 65% and 44%
- Population Hoechst High Intensity Objects (%) [6]: 2% and 3%
- Population Membrane Permeable-Phenotype (%) [6]: 2% and 6%
- Population Mitochondria Different-Phenotype (%) [6]: 4% and 3%
- Population Mitotic Cells (%) [6]: 22% and 62%
- Population Normal (%) [6]: 97% and 96%
- Population Pyknosed Nuclei (%) [6]: 13% and 5%
- Population Tubulin-Different-Phenotype (%) [6]: 32% and 46%

SMILES: CN[C@@H](C)C(=O)N[C@H](C(=O)N1CCC[C@H]1C(=O)Nc1snnc1-c1ccccc1)C1CCCCC1 [GDC-0152]
- Population Apoptotic (%) [1]: 70% and 33%
- Population Fragmented Nuclei (%) [1]: 14% and 16%
- Population Healthy Nuclei (%) [1]: 68% and 56%
- Population Hoechst High Intensity Objects (%) [1]: 4% and 6%
- Population Membrane Permeable-Phenotype (%) [1]: 1% and 6%
- Population Mitochondria Different-Phenotype (%) [1]: 6% and 9%
- Population Mitotic Cells (%) [1]: 30% and 66%
- Population Normal (%) [1]: 95% and 93%
- Population Pyknosed Nuclei (%) [1]: 16% and 26%
- Population Tubulin-Different-Phenotype (%) [1]: 38% and 62%
- Total Cell Count [1]: 127 and 121
- Population Apoptotic (%) [2]: 38% and 24%
- Population Fragmented Nuclei (%) [2]: 17% and 26%
- Population Healthy Nuclei (%) [2]: 59% and 34%
- Population Hoechst High Intensity Objects (%) [2]: 6% and 10%
- Population Membrane Permeable-Phenotype (%) [2]: 0%
- Population Mitochondria Different-Phenotype (%) [2]: 13% and 10%
- Population Mitotic Cells (%) [2]: 61% and 75%
- Population Normal (%) [2]: 93% and 90%
- Population Pyknosed Nuclei (%) [2]: 22% and 39%
- Population Tubulin-Different-Phenotype (%) [2]: 80% and 65%
- Total Cell Count [2]: 144 and 150
- Population Apoptotic (%) [3]: 60% and 37%
- Population Fragmented Nuclei (%) [3]: 20% and 22%
- Population Healthy Nuclei (%) [3]: 63% and 55%
- Population Hoechst High Intensity Objects (%) [3]: 2% and 9%
- Population Membrane Permeable-Phenotype (%) [3]: 1% and 2%
- Population Mitochondria Different-Phenotype (%) [3]: 1% and 11%
- Population Mitotic Cells (%) [3]: 40% and 62%
- Population Normal (%) [3]: 97% and 90%
- Population Pyknosed Nuclei (%) [3]: 16% and 22%
- Population Tubulin-Different-Phenotype (%) [3]: 30% and 61%
- Total Cell Count [3]: 123 and 133
- Population Apoptotic (%) [4]: 67% and 41%
- Population Fragmented Nuclei (%) [4]: 14% and 33%
- Population Healthy Nuclei (%) [4]: 58% and 34%
- Population Hoechst High Intensity Objects (%) [4]: 5% and 8%
- Population Membrane Permeable-Phenotype (%) [4]: 0% and 16%
- Population Mitochondria Different-Phenotype (%) [4]: 21% and 22%
- Population Mitotic Cells (%) [4]: 32% and 58%
- Population Normal (%) [4]: 94% and 91%
- Population Pyknosed Nuclei (%) [4]: 26% and 31%
- Population Tubulin-Different-Phenotype (%) [4]: 83% and 68%
- Total Cell Count [4]: 135 and 157
- Population Apoptotic (%) [5]: 47% and 57%
- Population Fragmented Nuclei (%) [5]: 23% and 38%
- Population Healthy Nuclei (%) [5]: 60% and 44%
- Population Hoechst High Intensity Objects (%) [5]: 1% and 5%
- Population Membrane Permeable-Phenotype (%) [5]: 0% and 2%
- Population Mitotic Cells (%) [5]: 52% and 42%
- Population Normal (%) [5]: 98% and 94%
- Population Pyknosed Nuclei (%) [5]: 16% and 17%
- Population Tubulin-Different-Phenotype (%) [5]: 48% and 67%
- Total Cell Count [5]: 132 and 159
- Population Apoptotic (%) [6]: 76% and 44%
- Population Fragmented Nuclei (%) [6]: 23% and 39%
- Population Healthy Nuclei (%) [6]: 45% and 42%
- Population Hoechst High Intensity Objects (%) [6]: 6%
- Population Membrane Permeable-Phenotype (%) [6]: 0% and 19%
- Population Mitochondria Different-Phenotype (%) [6]: 22% and 17%
- Population Mitotic Cells (%) [6]: 23% and 55%
- Population Normal (%) [6]: 93%
- Population Pyknosed Nuclei (%) [6]: 31% and 18%
- Population Tubulin-Different-Phenotype (%) [6]: 81% and 88%
- Total Cell Count [6]: 145 and 159
